ChEMBL document CHEMBL4177680, “Discovery of a Potent, Selective T-type Calcium Channel Blocker as a Drug Candidate for the Treatment of Generalized Epilepsies” (J Med Chem, 2017)

Columns and labels:
[1] = test system: Salmonella typhimurium; assay: Mutagenicity in Salmonella typhimurium TA98 assessed as increase in number of revertants in presence of rat liver S9 fraction by Ames test relative to control; assay type: toxicity, organism-based; conditions: salmonella enterica subsp. enterica serovar typhimurium
[2] = test system: Salmonella typhimurium; assay: Mutagenicity in Salmonella typhimurium TA100 assessed as increase in number of revertants in presence of rat liver S9 fraction by Ames test relative to control; assay type: toxicity, organism-based; conditions: salmonella enterica subsp. enterica serovar typhimurium
[3] = test system: MDR1; assay: Apparent permeability across apical to basolateral side in MDCK cells expressing MDR1 at 1 uM measured every 30 mins for 2 hrs; assay type: ADME, cell-based, Canis lupus familiaris; conditions: dog
[4] = test system: MDR1; assay: Apparent permeability across basolateral to apical side in MDCK cells expressing MDR1 at 1 uM measured every 30 mins for 2 hrs; assay type: ADME, cell-based, Canis lupus familiaris; conditions: dog
[5] = Total drug level in Wistar rat brain at 10 mg/kg administered via oral gavage measured after 1 hr by LC-MS/MS method; assay type: ADME, organism-based; conditions: read-out: Drug uptake
[6] = Free drug level in Wistar rat brain at 10 mg/kg administered via oral gavage measured after 1 hr by rapid equilibrium dialysis method; assay type: ADME, organism-based; conditions: in vivo
[7] = Drug level in Wistar rat cerebrospinal fluid at 10 mg/kg administered via oral gavage measured after 1 hr by LC-MS/MS method; assay type: ADME, organism-based; conditions: read-out: Drug uptake
Outline: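 Wistar rats given 10 mg/kg po and killed at 1 h. Brain, plasma and CSF concentrations measured; free brain and plasma levels reported from unbound fractions. Mean ± SD, n = 3.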

[8] = Chemical stability of the compound in amorphous form at room temperature; assay type: physicochemical
[9] = Half life in human plasma at 10 uM by LC-MS/MS method; assay type: ADME, cell-free
[10] = Half life in rat plasma at 10 uM by LC-MS/MS method; assay type: ADME, cell-free
[11] = Drug metabolism in human plasma assessed as 3-amino-1-(3,4-difluorobenzyl)pyrazole formation at 10 uM by LC-MS/MS method; assay type: ADME, cell-free
[12] = Drug metabolism in rat plasma assessed as 3-amino-1-(3,4-difluorobenzyl)pyrazole formation at 10 uM by LC-MS/MS method; assay type: ADME, cell-free
[13] = Drug level in rat plasma treated with N-(1-(3,4-Difluorobenzyl)-1H-pyrazol-3-yl)-2-(1H-indol-5-yl)acetamide at 10 uM by LC-MS/MS method; assay type: ADME, cell-free
[14] = Drug level in human plasma treated with N-(1-(3,4-Difluorobenzyl)-1H-pyrazol-3-yl)-2-(1H-indol-5-yl)acetamide at 10 uM by LC-MS/MS method; assay type: ADME, cell-free
[15] = Intrinsic clearance in human liver microsomes assessed per mg of protein at 1 uM after 15 mins in presence of NADPH regenerating system by LC-MS/MS method; assay type: ADME, microsome; conditions: read-out: CLH
[16] = Intrinsic clearance in Wistar rat liver microsomes assessed per mg of protein at 1 uM after 15 mins in presence of NADPH regenerating system by LC-MS/MS method; assay type: ADME, microsome; conditions: read-out: CLH
[17] = Clearance in Wistar rat at 1 mg/kg, iv administered via 5 mins infusion by LC-MS/MS method; assay type: ADME, organism-based; conditions: in vivo
[18] = Half life in Wistar rat at 1 mg/kg, iv administered via 5 mins infusion by LC-MS/MS method; assay type: ADME, organism-based; conditions: in vivo
[19] = Cmax in Wistar rat plasma at 10 mg/kg administered via oral gavage by LC-MS/MS method; assay type: ADME, organism-based; parameters: dose 10 mg/kg, route oral
[20] = Oral bioavailability in Wistar rat at 10 mg/kg administered via gavage by LC-MS/MS method; assay type: ADME, organism-based; conditions: in vivo
[21] = Fraction unbound in audiogenic seizure-sensitive juvenile DBA/2J mouse brain at 100 mg/kg administered via oral gavage measured at 3 hrs; assay type: ADME, organism-based; conditions: in vivo
[22] = test system: Rattus norvegicus; assay: Unbound Cmax in normotensive Wistar rat at 30 mg/kg, po; assay type: ADME, organism-based; conditions: in vivo
[23] = test system: Rattus norvegicus; assay: Unbound Cmax in spontaneously hypertensive Wistar-Kyoto rat at 30 mg/kg, po; assay type: ADME, organism-based; conditions: in vivo
[24] = test system: Cavia porcellus; assay: Unbound Cmax in Dunkin-Hartley guinea pig at 30 mg/kg, po; assay type: ADME, organism-based; conditions: in vivo
[25] = test system: Canis familiaris; assay: Unbound Cmax in Beagle dog at 10 mg/kg, po; assay type: ADME, organism-based, Canis lupus familiaris; conditions: in vivo
[26] = test system: Cynomolgus monkey; assay: Unbound Cmax in cynomolgus monkey at 1000 mg/kg, po; assay type: ADME, organism-based, Macaca fascicularis; conditions: in vivo
[27] = Intrinsic clearance in monkey liver microsomes assessed per mg of protein at 1 uM after 15 mins in presence of NADPH regenerating system by LC-MS/MS method; assay type: ADME, Macaca mulatta, microsome; conditions: rhesus monkey, read-out: CLH
[28] = Clearance in NMRI mouse at 1 mg/kg, iv as slow bolus dose by LC-MS/MS method; assay type: ADME, organism-based; conditions: in vivo
[29] = Clearance in Beagle dog at 1 mg/kg, iv administered via 15 mins infusion by LC-MS/MS method; assay type: ADME, organism-based, Canis lupus familiaris; conditions: in vivo
[30] = Clearance in cynomolgus monkey at 1 mg/kg, iv administered via 15 mins infusion by LC-MS/MS method; assay type: ADME, organism-based, Macaca fascicularis; conditions: in vivo
[31] = Drug metabolism in human plasma at 10 uM after 6 hrs by LC-MS/MS method; assay type: ADME, cell-free; conditions: read-out: Drug metabolism
[32] = Covalent protein binding in human liver microsomes at 10 uM after 1 hr in presence of NADPH regenerating system by liquid scintillation counting method; assay type: ADME, microsome
[33] = Fraction unbound in Wistar rat plasma at 10 mg/kg administered via oral gavage measured after 1 hr by rapid equilibrium dialysis method; assay type: ADME, organism-based; conditions: in vivo

## Nc1ccn(CC2CCC(F)(F)CO2)n1 (stereo in doubt; 14b)
[1]
  fold change (FC): 1.1
[2]
  fold change (FC): 2.5

## Nc1cnn(Cc2ccc(F)c(F)c2)n1
[1]
  fold change (FC): 1.3
[2]
  fold change (FC): 3.3

## Cn1c(=O)oc2cc(CC(=O)Nc3ccn(Cc4ccc(F)c(F)c4)n3)ccc21
[3]
  Papp A→B at 2 h, 1 µM: 11 ×10⁻⁶ cm/s
[4]
  Papp B→A at 2 h, 1 µM: 59 ×10⁻⁶ cm/s

## Nc1ccn(Cc2ccccc2)n1
[1]
  fold change (FC): 15.3
[2]
  fold change (FC): 30.3

## Nc1nc(Cc2ccc(F)c(F)c2)cs1
[1]
  fold change (FC): 2.7
[2]
  fold change (FC): 1.1

## N#Cc1ccc(Cn2ccc(N)n2)cc1
[1]
  fold change (FC): 1.5
[2]
  fold change (FC): 1.1

## O=C(Cc1ccc(C2(F)COC2)cc1)Nc1ccn(Cc2ccc(F)c(F)c2)n1
[5]
  concentration at 1 h: 2.99 µM
[6]
  Drug uptake(free): 63 nM
[7]
  concentration at 1 h: 135 nM

## CCc1cc(CC(=O)Nc2ccn(Cc3ccc(C#N)cn3)n2)ccc1OCC(F)(F)F
[6]
  Drug uptake(free): 4.8 nM

## O=C(Cc1ccc2cc[nH]c2c1)Nc1ccn(Cc2ccc(F)c(F)c2)n1
[5]
  concentration at 1 h: 4.11 µM
[7]
  concentration at 1 h: 50 nM
[8]
  Stability: Unstable

## Nc1ccn(Cc2ccc(F)cc2)n1
[1]
  fold change (FC): 4.1
[2]
  fold change (FC): 10.2

## O=C(Cc1ccc2[nH]ccc2c1)Nc1ccn(Cc2ccc(F)c(F)c2)n1
[5]
  concentration at 1 h: 4.68 µM
[6]
  Drug uptake(free): 52 nM
[7]
  concentration at 1 h: 164 nM
[8]
  Stability: Unstable
[9]
  half-life at 10 µM: 120 min
[10]
  half-life at 10 µM: 300 min
[11]
  Drug metabolism: Metabolite_Detected
[12]
  Drug metabolism: Metabolite_Detected

## Nc1ccn(Cc2ccc(F)c(F)c2)n1
[13]
  Drug metabolism: Metabolite_Detected
[14]
  Drug metabolism: Metabolite_Detected
[1]
  fold change (FC): 2.7
[2]
  fold change (FC): 1.2

## N#Cc1ccc(Cn2ccc(N)n2)nc1
[1]
  fold change (FC): 1
[2]
  fold change (FC): 1.3

## CC(C)(C)c1ccc(CC(=O)Nc2ccn(Cc3ccc(C#N)cn3)n2)cc1
[15]
  microsomal CLint at […], 1 µM: 6 µL/min/mg
[6]
  Drug uptake(free): 6.1 nM

## N#Cc1ccc(Cn2ccc(N)n2)cc1F
[1]
  fold change (FC): 1.2
[2]
  fold change (FC): 2.2

## N#Cc1ccc(Cn2ccc(NC(=O)Cc3ccc(C4(C(F)(F)F)CC4)cc3)n2)nc1 [APINOCALTAMIDE]
[15]
  microsomal CLint at […], 1 µM: 24 µL/min/mg
[16]
  microsomal CLint at […], 1 µM: 59 µL/min/mg
[6]
  Drug uptake(free): 29 nM
[17]
  clearance: 24 mL/min/kg
[18]
  half-life: 150 min
[19]
  Cmax: 1900 nM
[20]
  bioavailability: 75%
[21]
  Drug uptake(free): 244 nM
[22]
  fCmax: 190 nM
[23]
  fCmax: 90 nM
[24]
  fCmax: 140 nM
[25]
  fCmax: 140 nM
[26]
  fCmax: 160 nM
[27]
  microsomal CLint at […], 1 µM: 9 µL/min/mg
[28]
  clearance: 13 mL/min/kg
[29]
  clearance at […]: 0.9 mL/min/kg
[30]
  clearance at […]: 5.5 mL/min/kg

## N#Cc1cc(Cn2ccc(N)n2)ccc1F
[1]
  fold change (FC): 1.5
[2]
  fold change (FC): 1.5

## CC(C)(C)c1ccc(CC(=O)Nc2ncn(Cc3ccc(F)c(F)c3)n2)cc1
[6]
  Drug uptake(free): 2.4 nM

## COc1ccc(C2(C(=O)Nc3ccn(Cc4ccccc4)n3)CC2)cc1
[31]
  metabolised at 6 h, 10 µM: < 1%

## CC(C)c1ccc(CC(=O)Nc2ccn(CC3CCC(F)(F)CO3)n2)cc1 (stereo in doubt; 15a)
[15]
  microsomal CLint at […], 1 µM: 43 µL/min/mg
[16]
  microsomal CLint at […], 1 µM: > 500 µL/min/mg
[17]
  clearance: > 100 mL/min/kg

## COc1ccc(Cn2ccc(N)n2)cc1
[1]
  fold change (FC): 8
[2]
  fold change (FC): 20.8

## CC(C(=O)Nc1ccn(Cc2ccc(F)cc2)n1)c1ccc(N(C)C)cc1 (racemic)
[31]
  metabolised at 6 h, 10 µM: 7%

## [3H]c1cc(NC(=O)Cc2ccc(C3(C(F)(F)F)CC3)cc2)nn1Cc1ccc(C#N)cn1
[32]
  PB: 72 pmol/mg/h

## Nc1ncn(Cc2ccc(F)c(F)c2)n1
[1]
  fold change (FC): 1.1
[2]
  fold change (FC): 1.1

## N#Cc1nc(Cn2ccc(N)n2)ccc1F
[1]
  fold change (FC): 1.2
[2]
  fold change (FC): 1.4

## Nc1ccn(CC2CCC(F)(F)CO2)n1 (stereo in doubt; 14a)
[1]
  fold change (FC): 1.4
[2]
  fold change (FC): 1.3

## N#Cc1cn(Cc2ccc(F)c(F)c2)nc1N
[1]
  fold change (FC): 1.1
[2]
  fold change (FC): 1.1

## CC(C)c1ccc(CC(=O)Nc2ccn(Cc3ccccc3)n2)cc1
[31]
  metabolised at 6 h, 10 µM: 4%

## Cn1ncc2cc(CC(=O)Nc3ccn(Cc4ccc(F)c(F)c4)n3)ccc21
[6]
  Drug uptake(free): 51 nM
[7]
  concentration at 1 h: 92 nM
[33]
  Cp(f): 72 nM

## Cn1ncc2cc(CC(=O)Nc3cnn(Cc4ccc(F)c(F)c4)n3)ccc21
[6]
  Drug uptake(free): 63 nM

## Cc1ccc(Cn2ccc(N)n2)cc1
[1]
  fold change (FC): 15.1
[2]
  fold change (FC): 19.8
